Experimental data gathered from unrelated publications.
Compare with care: the assays were run in different laboratories.
Target: Tau-tubulin kinase 2 (TTBK2, Homo sapiens, UniProt Q6IQ55)
Read-out: enzyme activity
Action: inhibitor

Compound	method	concentration	quantity	result
CC(C)(C)c1nc(-c2cccc(NS(=O)(=O)c3c(F)cccc3F)c2F)c(-c2ccnc(N)n2)s1	radiometric	1 µM	remaining activity	104%
COc1cc(/C=C/C(=O)CC(=O)/C=C/c2ccc(O)c(OC)c2)ccc1O		1 µM	activity vs control	115%
FC(F)(F)Oc1cccc(-c2cnc3ccc(-c4ccncc4)nn23)c1	radiometric	1 µM	activity vs control	96%
CC(C)(O)[C@H]1CC[C@H](Nc2ccc3ncc(-c4cccc(C(F)(F)F)c4)n3n2)CC1		1 µM	remaining activity	94.4%
O=C(Nc1cnn(-c2csc(C(=O)NC3COC3)c2)c1)Nc1ccccc1Cl		5 µM	remaining activity	107%
Cc1ccc(C(=O)NCc2ccsc2)cc1C#Cc1cn(C(C)C)c2ncnc(N)c12		1 µM	activity vs control	87%
COc1cc(Cl)c(C(=O)N[C@@H](CN[C@H]2CC[C@@H](N)CC2)Cc2ccc(C#N)cc2)cc1-c1ccc(CN[C@H](C)c2ccc(C)cc2)o1		1 µM	remaining activity	96%
CN1CC(Oc2cnc(C#N)cc2-c2ccn3nc(NC(=O)C4CC4)cc3c2)C1		1 µM	inhibition	13%
COc1cc(Nc2cnc(C#N)c(O[C@H](C)CN(C)C)n2)ncc1-c1cnn(C)c1	radiometric	1 µM	remaining activity	100%
CC(C)(C)c1nc2c(s1)c1nc(N)ncc1c1ccc(NS(=O)(=O)c3c(F)cccc3F)c(F)c12	radiometric	1 µM	remaining activity	104%
O=C(Nc1cnn(-c2csc(C(=O)NC3COC3)c2)c1)Nc1c(F)cccc1Cl		5 µM	remaining activity	104%
